From ChEMBL document CHEMBL3877271, “Antagonizing STAT3 activation with benzo[b]thiophene 1, 1-dioxide based small molecules” (Eur J Med Chem, 2017)
The source made the active and inactive calls. No cut-off for these calls is given here.

Columns and labels:
[1] = Antiproliferative activity against human A549 cells after 72 hrs by MTT assay; format: functional, cell-based; details: A549, 72 h
Procedure, shortened: (§1)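 Cells in RPMI-1640 with 10% FBS, penicillin/streptomycin, 37 °C, 5% CO₂; seeded 3000-5000 cells/well, left overnight (16 h), then medium replaced with fresh medium holding serial dilutions in triplicate for 72 h. MTT read-out; viability = absorbance of treated/solvent control × 100%. Stattic served as reference.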

[2] = Antiproliferative activity against human HCT116 cells after 72 hrs by MTT assay; format: functional, cell-based; details: HCT-116, 72 h; procedure, shortened: as §1
MDA-MB-231 [3] = assay: Potency index, ratio of stattic IC50 to compound IC50 for human MDA-MB-231 cells; format: functional
[4] = target: Signal transducer and activator of transcription 3 (Homo sapiens) (UniProt P40763); assay: Inhibition of STAT3 phosphorylation at Tyr-705 residue in human MDA-MB-231 cells after 24 hrs by Western blot method; format: cell-based
[5] = target: Signal transducer and activator of transcription 3 (Homo sapiens) (UniProt P40763); assay: Inhibition of STAT3 in human MDA-MB-231 cells assessed as downregulation of Bcl2 expression at 1 to 5 uM after 24 hrs by Western blot method; format: cell-based
Procedure, shortened: (§2)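 MDA-MB-231 cells treated 24 h, trypsinised and lysed in RIPA buffer (50 mM Tris-HCl pH 7.4, 150 mM NaCl, 0.25% deoxycholate, 1% NP-40, 1 mM EDTA, protease inhibitors). Equal total protein from whole-cell lysates immunoblotted; Stattic 5 µM used as comparator.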

MDA-MB-231 [6] = assay: Induction of apoptosis in human MDA-MB-231 cells assessed as increase in cleaved PARP expression at 1 to 5 uM after 24 hrs by Western blot method; format: functional, cell-based; procedure, shortened: as §2
MDA-MB-231 [7] = assay: Induction of apoptosis in human MDA-MB-231 cells assessed as increase in cleaved caspase-3 expression at 1 to 5 uM after 24 hrs by Western blot method; format: functional, cell-based; procedure, shortened: as §2
MDA-MB-231 [8] = assay: Induction of apoptosis in human MDA-MB-231 cells assessed as necrotic cells at 1 uM after 24 hrs by Annexin-V FITC/propidium iodide staining based flow cytometry (reference value: 4.1%); format: functional
MDA-MB-231 [9] = assay: Induction of apoptosis in human MDA-MB-231 cells assessed as live cells at 5 uM after 24 hrs by Annexin-V FITC/propidium iodide staining based flow cytometry (reference value: 90.3%); format: functional
MDA-MB-231 [10] = assay: Induction of apoptosis in human MDA-MB-231 cells assessed as early apoptotic cells at 7 uM after 24 hrs by Annexin-V FITC/propidium iodide staining based flow cytometry (reference value: 3.8%); format: functional
MDA-MB-231 [11] = assay: Induction of ROS generation in human MDA-MB-231 cells at 3 uM after 24 hrs by DCFH-DA staining based flow cytometry relative to control; format: functional
Procedure, shortened: (§3)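 3 × 10⁵ cells/well in 6-well plates treated 24 h (0, 1, 3, 5 µM). Medium replaced with serum-free medium holding DCFH-DA at 10 µM final, 20 min at 37 °C. Cells washed twice, trypsinised, resuspended in warm PBS and read by flow cytometry.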

MDA-MB-231 [12] = assay: Induction of ROS generation in human MDA-MB-231 cells at 5 uM after 24 hrs by DCFH-DA staining based flow cytometry relative to control; format: functional; procedure, shortened: as §3
Mus musculus = assay: In vivo inhibition of STAT3 phosphorylation in ICR mouse tumor implanted with mouse 4T1 cells at 10 mg/kg, ip daily for 11 days measured on day 12 by Western blot method; format: functional, organism-based
Procedure, shortened: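 Male ICR mice, 5 weeks old, inoculated with 2 × 10⁶ 4T1 cells at the right armpit. At 24 h, randomised into groups of 6 and dosed i.p.; vehicle PBS/DMSO (8:2) daily for 11 days. Killed day 12; tumours weighed; TI% = (1 − mean treated/mean control weight) × 100. Tumour p-STAT3 and STAT3 assessed by western blot.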

Sequence of Signal transducer and activator of transcription 3 (Homo sapiens) (P40763 whole entry): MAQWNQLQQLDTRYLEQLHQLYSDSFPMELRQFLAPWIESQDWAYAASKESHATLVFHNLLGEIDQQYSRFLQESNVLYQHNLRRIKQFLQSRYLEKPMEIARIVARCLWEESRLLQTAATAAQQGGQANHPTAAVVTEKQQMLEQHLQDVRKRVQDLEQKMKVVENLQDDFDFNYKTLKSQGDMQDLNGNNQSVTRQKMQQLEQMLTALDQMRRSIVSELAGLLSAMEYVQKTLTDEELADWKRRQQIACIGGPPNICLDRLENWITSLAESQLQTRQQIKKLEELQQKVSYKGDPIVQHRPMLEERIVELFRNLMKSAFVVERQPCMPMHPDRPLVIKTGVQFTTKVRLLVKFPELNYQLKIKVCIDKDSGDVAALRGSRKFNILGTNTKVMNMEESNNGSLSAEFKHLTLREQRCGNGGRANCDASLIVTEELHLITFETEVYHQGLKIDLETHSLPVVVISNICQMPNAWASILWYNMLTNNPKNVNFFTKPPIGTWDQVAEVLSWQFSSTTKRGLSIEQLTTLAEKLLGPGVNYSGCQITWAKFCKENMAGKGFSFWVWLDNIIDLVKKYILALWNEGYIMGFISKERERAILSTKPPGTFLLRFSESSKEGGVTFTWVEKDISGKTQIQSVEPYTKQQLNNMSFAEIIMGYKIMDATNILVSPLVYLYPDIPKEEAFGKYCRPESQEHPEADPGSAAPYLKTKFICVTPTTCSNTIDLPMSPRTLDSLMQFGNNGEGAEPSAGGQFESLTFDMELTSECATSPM

- inhibition [4]: Dose-dependent effect
- inhibition [5]: Active
Structure (SMILES): O=S1(=O)C=Cc2cccc(Nc3cccc(C(F)(F)F)c3)c21
- IC50 [1]: 360 nM
- IC50 [2]: 330 nM
- Ratio IC50 (MDA-MB-231 [3]): 1.5 - 12
- Activity (MDA-MB-231 [6]): Active
- Activity (MDA-MB-231 [7]): Active
- Activity (MDA-MB-231 [8]): 6.2%
- Activity (MDA-MB-231 [9]): 75.3%
- Activity (MDA-MB-231 [10]): 12.2%
- fold change (FC) (MDA-MB-231 [11]): 1.74
- fold change (FC) (MDA-MB-231 [12]): 1.94
- inhibition (Mus musculus): Active
